The record followed here is ChEMBL document CHEMBL5150070, “Tricyclic SpiroLactams Kill Mycobacteria In Vitro and In Vivo by Inhibiting Type II NADH Dehydrogenases” (J Med Chem, 2022).

Structures are written as SMILES. Converted amounts (≈) assume the structure as drawn. Some results are limits rather than exact numbers.

The nature of data set [1]: Aqueous solubility of compound in pH 7.4 […]. It is filed as physicochemical. As to conditions: buffer. In outline:
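A 10 mM DMSO stock was diluted 50-fold into PBS pH 7.4 or methanol and shaken gently for 24 h at room temperature. Samples were centrifuged, filtered (0.45 µm), diluted 50-fold in MeOH and analysed by LC-MS/MS. Solubility = (AUC PBS/AUC MeOH)×200. Run in triplicate.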

The target in data set [2] is T1, Type II NADH:quinone oxidoreductase NdhA (Mycobacterium tuberculosis, UniProt P95200).
T1 sequence (P95200 whole entry): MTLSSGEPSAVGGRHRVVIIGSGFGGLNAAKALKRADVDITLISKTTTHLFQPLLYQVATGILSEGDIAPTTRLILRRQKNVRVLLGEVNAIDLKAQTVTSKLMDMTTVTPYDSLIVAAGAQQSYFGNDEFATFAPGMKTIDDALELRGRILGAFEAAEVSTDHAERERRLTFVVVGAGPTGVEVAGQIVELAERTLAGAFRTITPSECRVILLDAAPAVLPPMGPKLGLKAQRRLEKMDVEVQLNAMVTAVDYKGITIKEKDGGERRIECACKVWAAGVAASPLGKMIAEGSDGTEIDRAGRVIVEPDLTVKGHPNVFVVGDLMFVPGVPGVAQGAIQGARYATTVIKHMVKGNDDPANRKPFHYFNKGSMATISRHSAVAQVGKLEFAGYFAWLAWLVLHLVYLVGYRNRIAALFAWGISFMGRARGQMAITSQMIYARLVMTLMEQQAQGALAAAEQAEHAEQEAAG
Nature of the data set: Inhibition of Mycobacterium smegmatis MC2 155 recombinant ndhA assessed as rate of NADH oxidation in the presence of an electron acceptor menadione. Further details: species or system Mycolicibacterium smegmatis.

The subject of data set [3] is Mycobacterium tuberculosis. Nature of the data set: Antimycobacterial activity against Mycobacterium tuberculosis H37Rv infected in human A-THP1 macrophages assessed as viability of infected macrophages incubated for 96 hrs by fluorescence microplate assay. It counts as functional, organism-based. In outline:
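THP-1 cells differentiated with 50 ng/mL PMA for 72 h, infected with log-phase H37Rv (MOI 10, 2 h), and extracellular bacteria killed with 50 µg/mL amikacin for 1 h. Cells detached and seeded at 5×10⁵/mL in RPMI-10% FBS with PMA onto pre-dispensed compound, 96 h at 37°C, 5% CO₂. Macrophage viability by 0.05% resazurin fluorescence.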

A short description of data set [4]: Octanol/PBS partition coefficient, logD of compound at pH 7.4 measured after 2 hrs by shake flask method. As to conditions: octanol/water, pH 7.4, 2 h. It counts as physicochemical. In outline: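 A 10 mM DMSO stock was diluted 50-fold into 1:1 octanol:PBS pH 7.4 and shaken gently for 2 h at room temperature. Each phase was diluted 50-fold in MeOH and quantified by LC-MS/MS. LogD = log of the octanol/PBS concentration ratio from mass signals. Run in triplicate.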

Data set [5] concerns Mycobacterium tuberculosis. Nature of the data set: Antibiotic activity against Mycobacterium tuberculosis H37Rv assessed as reduction in bacterial cell growth by measuring resazurin reduction incubated for 6 days by fluorescence microplate based assay. It counts as functional. The note with it: 144 h, time 6 day.
A further data set relates to Mycobacterium marinum. As to the kind of experiment: Antibiotic activity against Mycobacterium marinum M strain assessed as reduction in bacterial cell growth by measuring resazurin reduction incubated for 6 days by fluorescence microplate based assay. It is filed as functional. The note with it: 144 h, time 6 day.
The subject of a further data set is Mycobacterium avium. As to the kind of experiment: Antibiotic activity against Mycobacterium avium TMC 724, ATCC-25291 assessed as reduction in bacterial cell growth by measuring resazurin reduction incubated for 6 days by fluorescence microplate based assay. The note with it: TMC 724, ATCC-25291, 144 h, time 6 day. It counts as functional.
In data set [6] the test system is Mycolicibacterium smegmatis. Nature of the data set: Antibiotic activity against Mycobacterium smegmatis mc2155 assessed as reduction in bacterial cell growth by measuring resazurin reduction incubated for 6 days by fluorescence microplate based assay. It is filed as functional. As to conditions: mc2155, 144 h, time 6 day.
Data set [7] relates to Mycobacteroides abscessus. Nature of the data set: Antibiotic activity against Mycobacterium abscessus CIP104536, Smooth variant assessed as reduction in bacterial cell growth by measuring resazurin reduction incubated for 6 days by fluorescence microplate based assay. It counts as functional. The note with it: 144 h, time 6 day.
The test system of data set [8] is Mycobacteroides abscessus. Nature of the data set: Antibiotic activity against Mycobacterium abscessus CIP104536, Rough variant assessed as reduction in bacterial cell growth by measuring resazurin reduction incubated for 6 days by fluorescence microplate based assay. It is filed as functional. The note with it: 144 h, time 6 day.
The test system of a further data set is Bacillus subtilis. Nature of the data set: Antibiotic activity against Bacillus subtilis ATCC6633 assessed as reduction in bacterial cell growth by measuring resazurin reduction incubated for 6 days by fluorescence microplate based assay. As to conditions: ATCC6633, 144 h, time 6 day. It counts as functional.
The subject of a further data set is Staphylococcus aureus. As to the kind of experiment: Antibiotic activity against Staphylococcus aureus SH1000 assessed as reduction in bacterial cell growth by measuring resazurin reduction incubated for 6 days by fluorescence microplate based assay. It is filed as functional. The note with it: SH1000, 144 h, time 6 day. Put shortly: (§1)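 E. coli BW25113, E. coli ΔtolC and S. aureus SH1000 were cultured and tested in cation-adjusted Mueller Hinton II broth. Viability was read by adding resazurin and measuring resorufin fluorescence at Ex 530 nm / Em 590 nm.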

For a further data set, the system named is Escherichia coli. Nature of the data set: Antibiotic activity against Escherichia coli deltatolC BW25113 deltatolC assessed as reduction in bacterial cell growth by measuring resazurin reduction incubated for 6 days by fluorescence microplate based assay. It counts as functional. As to conditions: 144 h, time 6 day. Put shortly:
as §1

A further data set relates to Pseudomonas aeruginosa. Nature of the data set: Antibiotic activity against Pseudomonas aeruginosa POA1 assessed as reduction in bacterial cell growth by measuring resazurin reduction incubated for 6 days by fluorescence microplate based assay. As to conditions: POA1, 144 h, time 6 day. It is filed as functional.
The test system of a further data set is Klebsiella pneumoniae. Nature of the data set: Antibiotic activity against Klebsiella pneumoniae LMG 2095 assessed as reduction in bacterial cell growth by measuring resazurin reduction incubated for 6 days by fluorescence microplate based assay. It counts as functional. As to conditions: LMG 2095, 144 h, time 6 day.
A further data set has as its system Acinetobacter baumannii. As to the kind of experiment: Antibiotic activity against Acinetobacter baumannii LMG-17978 assessed as reduction in bacterial cell growth by measuring resazurin reduction incubated for 6 days by fluorescence microplate based assay. As to conditions: LMG-17978, 144 h, time 6 day. It is filed as functional.
Data set [9] deals with Mycobacterium tuberculosis. As to the kind of experiment: Bactericidal activity against Non-replicating Mycobacterium tuberculosis ss18b-lux model assessed as decrease in luminescence at 10 to 10000 nM. It counts as functional, organism-based. As to conditions: dose 10-10000 nM, TDE = time-dependent effect. In outline: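 Non-replicating streptomycin-starved 18b-lux (14-day starvation) diluted to OD600 0.15 in white 96-well plates with compound and incubated at 37°C. Luminescence read on days 1, 2, 5 and 7 and expressed relative to no-antibiotic controls (n ≥ 3).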

For data set [10], the system named is Mycobacterium tuberculosis. Nature of the data set: Bactericidal activity against Non-replicating Mycobacterium tuberculosis ss18b-lux assessed as decrease in colony forming unit measured at 0.6 uM after 1 weeks. It counts as functional. In outline:
(§2)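 Streptomycin-dependent 18b-lux starved of streptomycin for 14 days (OD600 reset to 0.2 on days 7 and 13) to become non-replicating. Diluted to OD600 0.15 on dispensed compound and held at 37°C. On day 7, active wells plated on 7H11-OADC with 50 µg/mL streptomycin and incubated up to 8 weeks for cfu.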

For data set [11], the system named is Mycobacterium tuberculosis. Nature of the data set: Bactericidal activity against Non-replicating Mycobacterium tuberculosis ss18b-lux assessed as decrease in colony forming unit measured at 1 uM after 1 weeks. It is filed as functional. Put shortly: as §2

In turn, `CC(C)[C@H]1CO[C@]23CCN(Cc4ccccc4)C[C@H]2CCC(=O)N13` yielded a solubility in data set [1] of 178 µM (≈ 58.5 µg/mL). Besides, the figures for the IC50 in data set [2] and in [3] were 980 nM and 8200 nM, respectively. For the same compound, the logD in data set [4] is recorded as 2.7. Moreover, the MIC is 3.2 µM (≈ 1.05 µg/mL) in data set [5]; 6.3 µM (≈ 2.07 µg/mL) in the data set with Mycobacterium marinum; 13.1 µM (≈ 4.3 µg/mL) with Mycobacterium avium; 29.2 µM (≈ 9.59 µg/mL) in data set [6]; no less than 100 µM in [7]; no less than 100 µM in [8]. Also, the MIC with Bacillus subtilis, in the data set with Staphylococcus aureus, in the data set on Escherichia coli, in the data set with Pseudomonas aeruginosa, with Klebsiella pneumoniae and in the data set with Acinetobacter baumannii was greater than 100 µM in each case.

In the case of `CO[C@H]1/C=C/O[C@@]2(C)Oc3c(C)c(O)c4c(O)c(c(/C=N/N5CCN(C)CC5)c(O)c4c3C2=O)NC(=O)/C(C)=C\C=C\[C@H](C)[C@H](O)[C@@H](C)[C@@H](O)[C@@H](C)[C@H](OC(C)=O)[C@@H]1C` [RIFAMPIN], the IC50 in data set [3] came out at 91 nM. Moreover, the Activity result in data set [9] is “Tde”; in data set [10], 1 log10CFU.

As for `COc1nc2ccc(Br)cc2cc1[C@@H](c1ccccc1)[C@@](O)(CCN(C)C)c1cccc2ccccc12` [BEDAQUILINE], the IC50 in data set [3] came out at 34 nM. Further, the Activity entry in data set [9] is “Tde”; in data set [11] it was 1 log10CFU.
